# Source: PubChem
# Only some compounds are listed: those with a hit (about 4.8% of all), similar ones and a draw of the others.
# SUMO Mot1 rescue – blocks SUMOylation pathway, rescuing yeast Mot1-301 growth. actives 1% (n = 320,000). S. cerevisiae Mot1-301 growth rescue, ATP luminescence, 38.5C; percent above DMSO median, 100 means doubled. growth rescue, % at 18.8 µM;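 active means every valid replicate shows activation above 250% relative to neutral control wells; inactive means the rest, any valid replicate at or below 250%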;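 further: OY570 slx delta 5 strain wells were the positive control but not used for scaling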
# T cruzi inh – blocks replication of Trypanosoma cruzi | actives 1.4% (n = 300,000) | AID 1885 | T. cruzi beta-gal in NIH3T3, luminescence, 90 h | inhibition, % (test concentration not listed);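 active means mean inhibition across valid replicates above about 55%, limit read from the data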;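 further: signal also drops with host cell toxicity which is not excluded here; 0% = plate median of DMSO wells and 100% = zero luminescence signal; higher percent means less beta-gal luminescence so fewer parasites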
#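 Test system: β-gal T. cruzi (Tulahuen C4) inside NIH/3T3 cells / Quantity: 5,000 cells/well / Measured by: luminescence from GalScreen with 0.05% NP40, read after 60 min / Medium: DMEM plus 2% FBS / Measure: parasite load inhibition, % / Reagent: Tulahuen C4 trypomastigotes, 5000/well / Schedule: co-culture of at least 90 h after 3 h attachment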
# CSC inhib – cancer stem cell inhibition; cancer stem cell-like cells viability, luminescence; inhibition, % at 7.5 µM; actives 1.1% (n = 300,000); AID 2717; in the data active means inhibition above about 75%; tested in HMLE shEcad cells
# Efflux pump mplx – antifungal efflux pump inhibition, Nile Red retention. S. cerevisiae Candida pump triplex. inhibition, % at 10 µM. actives 0.44% (n = 330,000). AID 485275;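 active means plate passing quality check with inhibition over a set limit, or well fluorescence over plate mean plus 4 SD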;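 further: Nile Red retained in pooled yeast measured as flow cytometry median fluorescence; 0% = buffer negative control and 100% = Enniatin B positive control; higher means more Nile Red kept so more efflux inhibition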
# Beta cell apopt – blocks beta cell apoptosis. protection from apoptosis, % (no concentration beside the values). actives 0.8% (n = 300,000). INS-1E cytokine-induced death, ATP luminescence, 48 h; percent of positive-control rescue, neutral wells zero;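 active means Every replicate reaches about 75%, or at least half do and their mean reaches it too, limit read from the data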;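 further: 0% = cytokine-treated negative control wells and 100% = positive control rescue; higher means more ATP so stronger rescue from cytokine killing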
# WT yeast gro inh – growth inhibition of WT yeast, mitochondrial fusion screen. mitochondrial fusion phenotypic screen, WT strain. inhibition, % at 10 µM. actives 2.1% (n = 190,000); in the data active means inhibition above about 58%; tested in S. cerevisiae
# * hit, by the source's call; ? = inconclusive; . = no result shown; + = active, no number.
SMILES,SUMO Mot1 rescue,T cruzi inh,CSC inhib,Efflux pump mplx,Beta cell apopt,WT yeast gro inh
CC(=O)c1ccc(-c2cc([C@H]3[C@H]4C=CC[C@@H](C)[C@@H]4C(=O)N3Cc3ccccc3)ccc2F)cc1,-11.3,33.4,114.6*,-0.1,0.0,.
O=C(Cc1ccccc1)NNc1ccc2ccccc2c1,45.7,8.8,87.6*,-0.1,2.9,52.3
CN(C)CCN(Cc1cc2cc3c(cc2nc1Cl)OCO3)C(=O)c1ccco1,179.9,-0.4,.,0.0,-0.4,.
CC(C)c1ccc(S(=O)(=O)N2CCN(C(=O)Cc3ccsc3)CC2)cc1,16.7,5.8,13.6,0.0,2.0,.
COc1ccc(C2CC(c3cccs3)=NN2C(=O)c2ccc(Br)o2)cc1 (stereo unspecified),14.6,33.7,11.5,0.0,10.2,63.9*
O=C(Nc1nc(-c2ccccc2)cs1)C1CCCN(S(=O)(=O)c2cccc([N+](=O)[O-])c2)C1 (stereo unspecified),-6.5,73.8*,1.9,0.0,.,-1.9
O=S(=O)(Cc1ccc(Cl)cc1)c1ncc(CO)n1Cc1ccccc1,+,0.7,-8.8,0.0,1.3,-10.0
O=C(NC1CC1)C1CC(=O)N(c2ccc(F)cc2)C1 (stereo unspecified),-14.2,6.1,6.0,0.0,-0.3,.
CCOC(=O)N1CCN(c2cc(N3CCN(CC)CC3)c(F)cc2[N+](=O)[O-])CC1C (stereo unspecified),-11.5,60.2*,57.8,0.2,5.2,14.8
CCCOC(=O)c1ccc(Oc2c(-c3ccc(OCC)cc3O)n[nH]c2C)cc1,0.2,4.4,136.9*,0.1,37.2,36.8
COc1ccccc1C(=O)Nc1cccc2c1CCCC2,75.9,6.5,13.6,-0.1,.,.
O=C(C(Cl)Cl)N1c2ccccc2OCC1c1ccccc1 (stereo unspecified),-4.4,32.7,12.4,0.0,76.2*,-11.8
O=C(Nc1ccc(-c2csc(-c3ccccc3)n2)cc1)c1ccccc1Cl,-6.4,61.9*,.,0.0,.,5.9
Clc1ccc(SCCOCCN2CCCCC2)cc1,184.4,?,36.1,0.2,-1.4,11.7
Cc1nn(Cc2ccccc2)c(C)c1NC(=O)c1ccc([N+](=O)[O-])cc1[N+](=O)[O-],10.0,56.0*,6.5,-0.2,19.4,-12.7
CCCn1c(SCC(=O)N2c3ccccc3Sc3ccccc32)nc2ccccc21,20.8,57.1*,33.0,0.1,6.6,21.1
CC1CN(S(=O)(=O)c2ccc(C(=O)Nc3nc(-c4cc5ccccc5o4)cs3)cc2)CC(C)O1 (stereo unspecified),6.6,-8.6,28.7,-0.4,54.5,0.2
Cc1cc(Cl)cc(C)c1OCCCCn1ccnc1,15.6,?,20.4,0.0,-2.6,76.0*
S=C(NCCc1ccc(Cl)cc1)NC1CCCC1,21.5,-34.5,3.4,0.3,-2.1,64.9*
O=C(O)c1ccccc1C(=O)c1ccc2c(c1)N(Cc1ccc(Cl)c(Cl)c1)C(=O)CO2,20.5,24.3,3.6,0.2,.,62.9*
CN=C1S/C(=C\c2cc(C)n(-c3ccccc3F)c2C)C(=O)N1C,12.8,3.9,15.5,0.1,23.1,73.0*
N#C/C(=C/c1ccc(N2CCCCCC2)o1)c1ccc(Cl)cc1,-26.7,65.2*,66.0,0.1,81.0*,23.4
O=S(=O)(NCC(c1cccnc1)N1CCN(c2ccccc2)CC1)c1cc(F)ccc1F (stereo unspecified),190.6,76.0*,17.8,0.0,2.0,27.3
O=C(Nc1ccc(C(=O)NC2CCCCC2)cc1)c1cccnc1,282.8,-13.0,-0.2,0.1,99.9*,0.2
CCOC(=O)c1sc2nc(CSc3ccccc3)nc(NCCN(C)C)c2c1C,1.2,4.5,9.0,-0.3,11.9,26.1
SMILES,SUMO Mot1 rescue,T cruzi inh,CSC inhib,Efflux pump mplx,Beta cell apopt,WT yeast gro inh
COc1ccc(/C=N/NC(=O)c2ccn[nH]2)cc1COc1ccc(F)cc1,.,-2.2,3.1,0.1,.,11.7
CN(C)CCCN(C(=O)c1ccc(Cl)s1)c1nc2cc3c(cc2s1)OCO3,3.8,?,-8.9,0.1,3.2,.
CC1(C)C2CCC1(C)C(OC(=O)C[n+]1ccccc1)C2 (stereo unspecified),1.6,8.7,-0.5,0.0,-4.9,.
O=C1Nc2ccc(Br)cc2C1(O)c1ccc(F)cc1 (stereo unspecified),-1.8,-8.4,-3.3,0.1,-7.6,.
O=C1C2C(c3ccccc3)CC=CC2[C@H](c2cccc([N+](=O)[O-])c2)N1Cc1ccccc1 (stereo partly specified),21.6,56.1*,5.5,0.1,5.6,.
Cc1cc(OCC(=O)OCC(=O)N(C)Cc2ccccc2C)ccc1Cl,-4.8,.,-8.0,0.0,-5.1,.
N#C/C(=C\c1ccc(-c2ccccc2C(=O)O)o1)c1nc2ccccc2[nH]1,647.8,-4.8,1.0,0.0,-1.9,.
COc1cc(-c2nc(-c3ccccc3)c(-c3cccs3)[nH]2)cc(OC)c1O,-5.1,24.7,-1.9,-0.3,.,-4.4
CCc1ccc(OCc2n[nH]c(=S)n2Cc2ccccc2)cc1,-19.7,16.7,2.5,-0.1,5.6,65.0*
CC(C)c1cccc(C(C)C)c1OC(=O)[C@H]1OC(C(C)(C)C)=C[C@@H]1c1ccccc1,5.9,.,20.7,0.0,110.9*,.
CC1(C)S[C@@H]2[C@H](NC(=O)COc3ccccc3)C(=O)N2C1C(=O)OCC1CCCCC1 (stereo partly specified),326.7*,2.4,18.0,0.3,0.8,.
CN1CCN(C(=O)c2cnn(-c3ccccc3)c2NC(=O)c2ccccc2Br)CC1,331.4*,-7.3,-0.9,-0.1,0.9,.
Cc1[nH]c2ccccc2c1/C=C(\C#N)C(=O)NC(C)c1ccccc1 (stereo unspecified),16.6,9.4,-6.6,-0.3,-8.0,84.5*
CCCC12CN3CC(C)(CN(C1)C3c1ccc([N+](=O)[O-])o1)C2=O (stereo unspecified),20.2,17.2,-0.1,-0.1,-4.9,.
Cc1ccc(NC2=NCC(=O)N2Cc2ccc3c(c2)OCO3)cc1,-17.2,3.3,-5.8,0.0,-1.3,12.6
O=C(Nc1nc(-c2ccccc2)cs1)C1CCCCN1S(=O)(=O)c1ccccc1 (stereo unspecified),6.3,5.7,23.6,0.3,6.6,18.7
CCc1ccccc1NC(=O)NC1CC2CCC(C1)N2Cc1cccs1 (stereo unspecified),-4.6,-8.9,.,-0.1,.,7.3
COc1cccc(-c2nc(-c3ccc4c(c3)-c3ccccc3S4(=O)=O)c(-c3ccccc3)[nH]2)c1OC,.,39.8,-2.5,0.1,15.0,5.0
COc1ccc(Nc2nnc(Cc3ccncc3)c3ccccc23)c(OC)c1,2.2,20.0,-10.0,0.2,-1.4,.
